From ChEMBL document CHEMBL1133107, “3-(Hydroxymethyl)-bearing phosphatidylinositol ether lipid analogues and carbonate surrogates block PI3-K, Akt, and cancer cell growth” (J Med Chem, 2000)

What was measured:
[1] = tested on: HeLa; assay: Tested in vitro for their inhibitory activity against Hela(cervical) cell line; format: functional, cell-based; conditions: Homo sapiens
In short: (§1)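 Cells were seeded at 30 000 per well in DMEM with 10% FBS, and drugs were added 16 h later. Growth continued for 3 days in DMEM/10% FBS with or without a range of drug concentrations. Cells were then counted on a hemocytometer to give growth-inhibition IC50.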

[2] = tested on: MCF7; assay: Tested in vitro for their inhibitory activity against MCF-7(breast) cell line; format: functional, cell-based; conditions: Homo sapiens; in short: as §1
[3] = Inhibition of murine p100/p85 PI3-K (phosphatidylinositol 3-kinase); design: species or system Mus musculus
[4] = tested on: HT-29; assay: Tested in vitro for their inhibitory activity against HT-29 (colon) cell line; format: functional, cell-based; conditions: Homo sapiens; in short: as §1
[5] = biological target: Serine/threonine-protein kinase AKT (Homo sapiens, UniProt P31751+Q9Y243+P31749); assay: Inhibition of Akt (proto-oncogenic serine/threonine PKB) kinase; format: protein assay
[6] = tested on: PC-3; assay: Tested in vitro for their inhibitory activity against PC-3(prostate) cell line.; format: functional, cell-based; conditions: Homo sapiens; in short: as §1

## CCCCCCCCCCCCCCCCCCOC[C@H](COP(=O)(O)O[C@H]1[C@@H](O)[C@@H](O)[C@H](O)C[C@H]1O)OC
[1]
  IC50: 7 µM
[2]
  IC50: 7.2 µM
[3]
  IC50: 14.8 µM

## CCCCCCCCCCCCCCCCCCOC[C@H](COP(=O)(O)O[C@@H]1[C@H](O)[C@H](CO)[C@@H](O)[C@H](O)[C@@H]1O)OC
[1]
  IC50: 1 µM
[4]
  IC50: 4.5 µM
[2]
  IC50: 5 µM
[5]
  IC50: 7.8 µM
[3]
  IC50: 31 µM
[6]
  IC50: 4 µM

## CCCCCCCCCCCCCCCCCCOC[C@H](COC(=O)O[C@H]1[C@@H](O)[C@@H](O)[C@H](O)C[C@H]1O)OC
[1]
  IC50: 30 µM
[4]
  IC50: 2.5 µM
[2]
  IC50: 12 µM
[5]
  IC50: 12.5 µM
[3]
  IC50: 15.5 µM
[6]
  IC50: 7 µM

## CCCCCCCCCCCCCCCCCCOC[C@H](COC(=O)O[C@@H]1[C@H](O)[C@H](CO)[C@@H](O)[C@H](O)[C@@H]1O)OC
[1]
  IC50: 2.5 µM
[4]
  IC50: 10 µM
[2]
  IC50: 1.2 µM
[5]
  IC50: 5 µM
[3]
  IC50: 83 µM
[6]
  IC50: 2 µM

## CCCCCCCCCCCCCCCCCCOC[C@H](COC(=O)O[C@@H]1[C@H](O)[C@@H](CO)[C@@H](O)[C@H](O)[C@@H]1O)OC
[1]
  IC50: > 20 µM
[4]
  IC50: 12 µM
[2]
  IC50: 12.5 µM
[5]
  IC50: 32 µM
[3]
  IC50: 21.3 µM
[6]
  IC50: 10 µM

## CCCCCCCCCCCCCCCCCCOC[C@H](COP(=O)(O)O[C@@H]1[C@H](O)[C@@H](CO)[C@@H](O)[C@H](O)[C@@H]1O)OC
[1]
  IC50: 7.5 µM
[4]
  IC50: 7.5 µM
[2]
  IC50: 2 µM
[5]
  IC50: 9.1 µM
[3]
  IC50: 18.5 µM
[6]
  IC50: 2 µM
